Bioassay records: PubChem BioAssay, several laboratories
LEDGF integ inh: blocks HIV-1 LEDGF/p75-dependent DNA integration; TR-FRET IN-LEDGF/p75 DNA integration, Eu/Cy5; inhibition, % at 3.7 µM; hit rate 0.64% among 370,000; AID 743269;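 active = inhibition above the screen-wide mean plus 3 SD, cut at about 13% in these data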;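 note: signal is the Cy5 over europium emission ratio at 671 and 618 nm; 0% = plate median of compound wells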
UHRF1 binding: UHRF1 methyl-DNA binding inhibition | inhibition, % at 4.4 µM | UHRF1 binding to methylated oligo, TR-FRET | Q96T88 | AID 687016 | hit rate 0.75% among 370,000; in the data active = inhibition above about 21%;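 note: UHRF1 SRA domain binding a hemimethylated CpG hairpin DNA probe; 0% = median of test compound wells and 100% = reference inhibitor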
NSD2 HMT inh: blocks human histone methyltransferase NSD2; AID 743445; hit rate 0.54% among 310,000; inhibition, % at 12.5 µM; NSD2 peptide methylation, AlphaScreen, 120 min; in the data active = inhibition above about 50%
TDP2 absorb: blocks human TDP2 phosphodiesterase activity; hit rate 0.34% among 370,000; O95551; inhibition, % at 12.8 µM; recombinant TDP2, T5PNP hydrolysis, p-nitrophenol absorbance 415 nm; AID 720702;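 active = inhibition above the mean of all tested compounds plus 3 SD, set per campaign, cut at about 25% in these data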;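 note: 0% = DMSO with enzyme and 100% = buffer with substrate but no TDP2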
Target sequence (O95551 whole entry, looked up): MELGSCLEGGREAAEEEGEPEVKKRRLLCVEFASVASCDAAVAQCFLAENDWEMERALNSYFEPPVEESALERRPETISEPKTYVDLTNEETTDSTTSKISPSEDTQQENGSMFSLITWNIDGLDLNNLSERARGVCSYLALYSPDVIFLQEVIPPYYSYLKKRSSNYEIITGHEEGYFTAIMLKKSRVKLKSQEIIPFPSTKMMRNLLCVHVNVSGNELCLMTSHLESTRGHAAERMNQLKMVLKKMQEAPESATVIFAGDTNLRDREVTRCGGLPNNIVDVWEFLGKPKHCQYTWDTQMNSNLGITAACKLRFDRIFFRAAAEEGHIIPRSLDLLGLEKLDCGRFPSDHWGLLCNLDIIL
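System – recombinant human TDP2 · Amount – 120 nM TDP2 per well · Buffer or medium – Mg2+-containing Tris-HCl buffer, pH 7.5 · Reagent – T5PNP substrate, 5 mM · Dosing – 12.8 µM single point, 1% DMSO · Incubation – 2 h at 37 °C · Measured by – epi absorbance · Read-out basis – percent inhibition · Benchmarks – high control without enzyme, low control DMSO plus TDP2 · Repeats – singlicate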
MBD2 inh: blocks human MBD2 binding to methylated DNA | Q9UBB5 | TR-FRET, MBD2 binding to methylated oligonucleotide | inhibition, % at 4.4 µM | hit rate 0.31% among 370,000 | AID 686964; in the data active = inhibition above about 13%
CASP6 VEID inh: inhibitors of human caspase-6 | purified caspase-6, Z-VEID-R110 cleavage fluorescence | inhibition, % at 12.5 µM | AID 686996 | hit rate 0.53% among 350,000 | P55212;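 active = mean inhibition across replicates at least about 35%, with every replicate also reaching that limit, limit read from the data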;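 note: 0% = median of neutral control wells and 100% = no fluorescence left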
TDP2 inh conf: confirmation of human TDP2 inhibitors. shares compounds with TDP2 absorb. AID 743263. recombinant human TDP2, absorbance read-out. hit rate 22% among 1,100. inhibition, % at 12.8 µM; in the data active = inhibition above about 25%;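 note: 0% = vehicle with enzyme and 100% = no enzyme buffer only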
* hit, by the source's call; . = no result given. Only some compounds are listed: those with a hit (about 1.8% of all), similar ones and a draw of the others.

SMILES	LEDGF integ inh	UHRF1 binding	NSD2 HMT inh	TDP2 absorb	MBD2 inh	CASP6 VEID inh	TDP2 inh conf
Cc1ccc(C(c2c(C)[nH][nH]c2=O)c2c(C)[nH][nH]c2=O)cc1	3	-9	-1	33*	-10	4	-2
COc1ccc2c3c([nH]c2c1)[C@H](CO)NCC31CN(C(=O)Nc2ccc3c(c2)OCO3)C1	.	.	.	.	.	1	.
C[C@H]1CN([C@@H](C)CO)C(=O)c2cc(C#CC(C)(C)O)cnc2O[C@@H]1CN(C)C(=O)c1ccccc1F	.	.	.	.	.	-1	.
COCCNC(=S)Nc1ccc2nsnc2c1	11	5	31	74*	-6	.	2
O=C(NCCCN1CCOCC1)c1ccc2c(c1)N(Cc1ccc(Cl)cc1)C(=O)c1ccccc1S2=O (stereo not drawn)	0	-2	2	53*	-2	0	0
COC(=O)/C(=C\Nc1ccc(Oc2ccccc2OC(C)C)nc1)NC(=O)c1ccccc1	.	.	.	.	.	-1	.
COc1ccc(NC(=O)Nc2cccc3c2O[C@H](CN(C)S(=O)(=O)c2cn(C)cn2)[C@@H](C)CN([C@@H](C)CO)C3=O)cc1	.	.	.	.	.	2	.
COc1ccc2c3c(n(C)c2c1)[C@@H](CO)N(CC1CCCC1)CC31CCN(C(=O)Nc2ccccc2)CC1	.	.	.	.	.	-8	.
O=C(C[C@H]1CC[C@H](NC(=O)CC2CC2)[C@H](CO)O1)NCc1ccc(Cl)cc1	.	.	.	.	.	-1	.
Cc1[nH]n(-c2ccccc2)c(=O)c1/C=N/c1nn[nH]n1	4	-8	6	27*	-2	.	9
CCOC(=O)C1CCN(CC(=O)Nc2c(C(=O)OC)[nH]c3ccccc23)CC1	-1	1	-2	1	5	.	.
C[C@H](CO)N1C[C@H](C)[C@H](CN(C)C(=O)c2ccncc2)Oc2cc(C3=CCCCC3)ccc2S1(=O)=O	.	.	.	.	.	-2	.
N#CCc1cnc2ccccc2n1	0	-1	8	28*	-8	3	22
COc1cc(CNc2ccc(O)cc2)cc(Br)c1OCc1ccccc1	10	5	8	36*	-8	13	-5
CC(=O)Nc1ccc(S(=O)(=O)NC2=C(N3CCN(c4ccc(F)cc4)CC3)C(=O)c3ccccc3C2=O)cc1	5	-1	25	36*	-12	3	30*
Cc1nc2scc(C)n2c(=O)c1S(=O)(=O)NCc1ccc(F)cc1	1	-3	0	25*	3	0	-10
CC(=O)NC1=NN(c2ccccc2)C(=O)C1	8	9	-3	55*	1	.	5
Cc1ccc(SCC(=O)NCc2ccccc2)cc1	-6	-1	-1	8	3	0	.
COc1ccccc1CNC(=O)C[C@H]1CC[C@@H]2[C@H](COC[C@H](O)CN2C(=O)Nc2ccc(Cl)cc2)O1	.	.	.	.	.	0	.
CN(C)CC(=O)Nc1ccc2c(c1)[C@H]1C[C@H](CC(=O)NCCc3ccccc3)O[C@H](CO)[C@H]1O2	.	.	.	.	.	-2	.
O=C(Nc1c(-c2ccc3c(c2)OCO3)[nH][nH]c1=O)c1ccc2c(c1)OCO2	8	10	.	48*	-9	7	67*
CCN1CCN(CC#CCOc2ccccc2OC)CC1	-3	-2	4	29*	1	-6	8
Cc1cc(C)c(OCCOCCN2CCN(C)CC2)c(Cl)c1	2	2	9	29*	2	-3	11
CC1=C(C(=O)OC(C)C)C2(O)C(=O)c3ccccc3C2(O)N1 (stereo not drawn)	3	-7	-1	44*	-8	.	13
CC1=NN(Cc2cc(C(C)(C)C)c(O)c(C(C)(C)C)c2)C(=O)C1	-1	-4	1	25*	1	-2	0
SMILES	LEDGF integ inh	UHRF1 binding	NSD2 HMT inh	TDP2 absorb	MBD2 inh	CASP6 VEID inh	TDP2 inh conf
CC(=O)N(C)c1ccc(NC(=O)Cc2cccs2)cc1	1	-1	0	25*	-8	38*	3
Cc1cc(NC(=O)CSc2ccc(-c3ccc4c(c3)OCO4)nn2)no1	4	5	-2	0	2	3	.
O=C(CSc1nnc(-c2ccccc2Br)o1)N1CCOCC1	2	0	-6	3	-1	-1	.
Cc1nn(-c2ccccc2)c2c1C(c1ccc([N+](=O)[O-])cc1)C(C#N)=C(N)O2 (stereo not drawn)	4	2	-2	62*	-3	3	0
COc1cccc(C(C(=O)NC(C)(C)C)N(Cc2ccc(C)cc2)C(=O)CCC(=O)Nc2cc(C)on2)c1OC (stereo not drawn)	0	-1	3	31*	1	5	-8
O=C(O)CSc1nnc(NC(=O)c2ccc3c(c2)OCO3)s1	-3	2	0	-10	5	.	.
O=C(O)c1cccc(NC(=O)c2cn(-c3ccccc3)nc2-c2ccc([N+](=O)[O-])cc2)c1	7	0	2	-24	-5	4	.
COc1ccc(C(=O)Nc2nc3c(s2)Cc2cc(OC)ccc2-3)cc1	5	-8	12	32*	-4	.	38*
Cc1ccc(NC(=S)NCC2CCCO2)cc1C (stereo not drawn)	2	0	7	12	0	.	.
O=C(C[C@@H]1CC[C@H]2[C@@H](COC[C@@H](O)CN2Cc2ccccc2F)O1)NC1CCC1	.	.	.	.	.	1	.
CCCC(C(=O)NCC1CCCO1)N(C(=O)CNS(=O)(=O)c1ccccc1)c1ccc(F)cc1 (stereo not drawn)	-3	-2	-5	10	0	0	.
O=C(CN1C(=O)CSc2ccc(S(=O)(=O)N3CCCCC3)cc21)NCc1cccnc1	2	4	-2	-13	12	2	.
S=C(Nc1ccc(Cl)cc1)Nc1cccc2cnccc12	4	15	13	35*	-7	2	31*
COc1cccc(-c2nn(-c3ccccc3)cc2CO)c1	1	-2	-2	2	-6	.	.
CCCCCN(C(=O)CCC(=O)OCC(=O)NCc1cccc(OC)c1)c1c(N)n(CCCC)c(=O)[nH]c1=O	0	0	-3	75*	3	0	-2
CCOc1ccc(N2CC(C(=O)N3CCN(C(=O)c4ccco4)CC3)CC2=O)cc1 (stereo not drawn)	2	-1	1	26*	2	-2	5
CC1Cn2c(Cc3ccccc3)nnc2S1 (stereo not drawn)	3	5	2	-11	1	1	.
